Laboratory results reported in ChEMBL document CHEMBL1914423, “New imidazo[2,1-b]thiazole derivatives: synthesis, in vitro anticancer evaluation, and in silico studies” (Eur J Med Chem, 2011).

The molecules below were run on CCRF-CEM (assay: Anticancer activity against human CCRF-CEM cells assessed as cell growth at 10^-5 M after 48 hrs by SRB assay). Conditions: read-out: Activity.
Type: functional
How it was run: (§1)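 NCI-60 single-dose screen at one concentration. Cells grown in RPMI 1640 with 5% FBS and 2 mM L-glutamine, plated at 5000–40,000 cells/well, and pre-incubated 24 h at 37 °C in 5% CO2 before DMSO-dissolved drug was added. Cells fixed with TCA, SRB-stained, absorbance read at 515 nm. Percent growth calculated against time-zero and untreated control plates.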

SMILES | growth at 10 µM [%]
O=C(NCCNc1nccc(-c2c(-c3cccc(O)c3)nc3sccn23)n1)Nc1ccccc1 | 46

The molecules below were run on RPMI-8226 (assay: Anticancer activity against human RPMI8226 cells assessed as cell growth at 10^-5 M after 48 hrs by SRB assay). Conditions: RPMI-8226, 48 h, read-out: Activity.
Type: functional

SMILES | growth at 10 µM [%]
O=C(NCCNc1nccc(-c2c(-c3cccc(O)c3)nc3sccn23)n1)Nc1ccccc1 | 58.3

The molecules below were run on EKVX (assay: Anticancer activity against human EKVX cells assessed as cell growth at 10^-5 M after 48 hrs by SRB assay). Conditions: read-out: Activity.
Type: functional
How it was run: as §1

SMILES | growth at 10 µM [%]
O=C(NCCNc1nccc(-c2c(-c3cccc(O)c3)nc3sccn23)n1)Nc1ccccc1 | 118

What follows are molecules tested on HOP-62 (assay: Anticancer activity against human HOP62 cells assessed as cell growth at 10^-5 M after 48 hrs by SRB assay). Conditions: HOP-62, 48 h, read-out: Activity.
Type: functional
How it was run: as §1

SMILES | growth at 10 µM [%]
O=C(NCCNc1nccc(-c2c(-c3cccc(O)c3)nc3sccn23)n1)Nc1ccccc1 | 150

These molecules were tested on HOP-92 (assay: Anticancer activity against human HOP92 cells assessed as cell growth at 10^-5 M after 48 hrs by SRB assay). Conditions: HOP-92, 48 h, read-out: Activity.
Type: functional
How it was run: as §1

SMILES | growth at 10 µM [%]
O=C(NCCNc1nccc(-c2c(-c3cccc(O)c3)nc3sccn23)n1)Nc1ccccc1 | 90.2

These molecules were tested on NCI-H226 (assay: Anticancer activity against human NCI-H226 cells assessed as cell growth at 10^-5 M after 48 hrs by SRB assay). Conditions: NCI-H226, 48 h, read-out: Activity.
Type: functional

SMILES | growth at 10 µM [%]
O=C(NCCNc1nccc(-c2c(-c3cccc(O)c3)nc3sccn23)n1)Nc1ccccc1 | 105

The molecules below were run on NCI-H23 (assay: Anticancer activity against human NCI-H23 cells assessed as cell growth at 10^-5 M after 48 hrs by SRB assay). Conditions: NCI-H23, 48 h, read-out: Activity.
Type: functional

SMILES | growth at 10 µM [%]
O=C(NCCNc1nccc(-c2c(-c3cccc(O)c3)nc3sccn23)n1)Nc1ccccc1 | 114

Each molecule was assayed on NCI-H322M (assay: Anticancer activity against human NCI-H322M cells assessed as cell growth at 10^-5 M after 48 hrs by SRB assay). Conditions: read-out: Activity.
Type: functional

SMILES | growth at 10 µM [%]
O=C(NCCNc1nccc(-c2c(-c3cccc(O)c3)nc3sccn23)n1)Nc1ccccc1 | 113

These molecules were tested on NCI-H522 (assay: Anticancer activity against human NCI-H522 cells assessed as cell growth at 10^-5 M after 48 hrs by SRB assay). Conditions: NCI-H522, 48 h, read-out: Activity.
Type: functional

SMILES | growth at 10 µM [%]
O=C(NCCNc1nccc(-c2c(-c3cccc(O)c3)nc3sccn23)n1)Nc1ccccc1 | 57

These molecules were tested on HCT-116 (assay: Anticancer activity against human HCT116 cells assessed as cell growth at 10^-5 M after 48 hrs by SRB assay). Conditions: HCT-116, 48 h, read-out: Activity.
Type: functional
How it was run: as §1

SMILES | growth at 10 µM [%]
O=C(NCCNc1nccc(-c2c(-c3cccc(O)c3)nc3sccn23)n1)Nc1ccccc1 | 67.5

These molecules were tested on HCT-15 (assay: Anticancer activity against human HCT15 cells assessed as cell growth at 10^-5 M after 48 hrs by SRB assay). Conditions: HCT-15, 48 h, read-out: Activity.
Type: functional
How it was run: as §1

SMILES | growth at 10 µM [%]
O=C(NCCNc1nccc(-c2c(-c3cccc(O)c3)nc3sccn23)n1)Nc1ccccc1 | 92.7

The molecules below were run on HT-29 (assay: Anticancer activity against human HT-29 cells assessed as cell growth at 10^-5 M after 48 hrs by SRB assay). Conditions: HT-29, 48 h, read-out: Activity.
Type: functional
How it was run: as §1

SMILES | growth at 10 µM [%]
O=C(NCCNc1nccc(-c2c(-c3cccc(O)c3)nc3sccn23)n1)Nc1ccccc1 | 61.9

Each molecule was assayed on KM12 (assay: Anticancer activity against human KM12 cells assessed as cell growth at 10^-5 M after 48 hrs by SRB assay). Conditions: KM12, 48 h, read-out: Activity.
Type: functional
How it was run: as §1

SMILES | growth at 10 µM [%]
O=C(NCCNc1nccc(-c2c(-c3cccc(O)c3)nc3sccn23)n1)Nc1ccccc1 | 68.8

Each molecule was assayed on SF-268 (assay: Anticancer activity against human SF268 cells assessed as cell growth at 10^-5 M after 48 hrs by SRB assay). Conditions: SF-268, 48 h, read-out: Activity.
Type: functional

SMILES | growth at 10 µM [%]
O=C(NCCNc1nccc(-c2c(-c3cccc(O)c3)nc3sccn23)n1)Nc1ccccc1 | 79.8

Each molecule was assayed on SF-539 (assay: Anticancer activity against human SF539 cells assessed as cell growth at 10^-5 M after 48 hrs by SRB assay). Conditions: SF-539, 48 h, read-out: Activity.
Type: functional

SMILES | growth at 10 µM [%]
O=C(NCCNc1nccc(-c2c(-c3cccc(O)c3)nc3sccn23)n1)Nc1ccccc1 | 62.4

Each molecule was assayed on SNB-75 (assay: Anticancer activity against human SNB75 cells assessed as cell growth at 10^-5 M after 48 hrs by SRB assay). Conditions: SNB-75, 48 h, read-out: Activity.
Type: functional
How it was run: (§2)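 NCI-60 single-dose screen: cells in RPMI 1640 with 5% FBS and 2 mM L-glutamine, plated at 5000–40,000 cells/well by doubling time, and preincubated 24 h at 37 °C. Compound given at one concentration from DMSO stock. Cells TCA-fixed and SRB-stained, absorbance at 515 nm. Percent growth relative to time-zero and untreated controls; inhibition % = 100 − growth %.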

SMILES | growth at 10 µM [%]
O=C(NCCNc1nccc(-c2c(-c3cccc(O)c3)nc3sccn23)n1)Nc1ccccc1 | 71.6

Each molecule was assayed on U-251 (assay: Anticancer activity against human U251 cells assessed as cell growth at 10^-5 M after 48 hrs by SRB assay). Conditions: U-251, 48 h, read-out: Activity.
Type: functional
How it was run: as §2

SMILES | growth at 10 µM [%]
O=C(NCCNc1nccc(-c2c(-c3cccc(O)c3)nc3sccn23)n1)Nc1ccccc1 | 108

What follows are molecules tested on LOX IMVI (assay: Anticancer activity against human LOXIMVI cells assessed as cell growth at 10^-5 M after 48 hrs by SRB assay). Conditions: read-out: Activity.
Type: functional
How it was run: as §1

SMILES | growth at 10 µM [%]
O=C(NCCNc1nccc(-c2c(-c3cccc(O)c3)nc3sccn23)n1)Nc1ccccc1 | 79.6

Each molecule was assayed on Malme-3M (assay: Anticancer activity against human MALME-3M cells assessed as cell growth at 10^-5 M after 48 hrs by SRB assay). Conditions: read-out: Activity.
Type: functional
How it was run: as §1

SMILES | growth at 10 µM [%]
O=C(NCCNc1nccc(-c2c(-c3cccc(O)c3)nc3sccn23)n1)Nc1ccccc1 | 36.1

Each molecule was assayed on SK-MEL-2 (assay: Anticancer activity against human SK-MEL-2 cells assessed as cell growth at 10^-5 M after 48 hrs by SRB assay). Conditions: SK-MEL-2, 48 h, read-out: Activity.
Type: functional

SMILES | growth at 10 µM [%]
O=C(NCCNc1nccc(-c2c(-c3cccc(O)c3)nc3sccn23)n1)Nc1ccccc1 | 97.5

The molecules below were run on OVCAR-3 (assay: Anticancer activity against human OVCAR3 cells assessed as cell growth at 10^-5 M after 48 hrs by SRB assay). Conditions: OVCAR-3, 48 h, read-out: Activity.
Type: functional

SMILES | growth at 10 µM [%]
O=C(NCCNc1nccc(-c2c(-c3cccc(O)c3)nc3sccn23)n1)Nc1ccccc1 | 112

The molecules below were run on OVCAR-5 (assay: Anticancer activity against human OVCAR5 cells assessed as cell growth at 10^-5 M after 48 hrs by SRB assay). Conditions: OVCAR-5, 48 h, read-out: Activity.
Type: functional

SMILES | growth at 10 µM [%]
O=C(NCCNc1nccc(-c2c(-c3cccc(O)c3)nc3sccn23)n1)Nc1ccccc1 | 114

Each molecule was assayed on OVCAR-8 (assay: Anticancer activity against human OVCAR8 cells assessed as cell growth at 10^-5 M after 48 hrs by SRB assay). Conditions: OVCAR-8, 48 h, read-out: Activity.
Type: functional

SMILES | growth at 10 µM [%]
O=C(NCCNc1nccc(-c2c(-c3cccc(O)c3)nc3sccn23)n1)Nc1ccccc1 | 68.1

What follows are molecules tested on SK-OV-3 (assay: Anticancer activity against human SKOV3 cells assessed as cell growth at 10^-5 M after 48 hrs by SRB assay). Conditions: SK-OV-3, 48 h, read-out: Activity.
Type: functional

SMILES | growth at 10 µM [%]
O=C(NCCNc1nccc(-c2c(-c3cccc(O)c3)nc3sccn23)n1)Nc1ccccc1 | 92.3

Each molecule was assayed on 786-0 (assay: Anticancer activity against human 786-0 cells assessed as cell growth at 10^-5 M after 48 hrs by SRB assay). Conditions: 786-0, 48 h, read-out: Activity.
Type: functional
How it was run: as §1

SMILES | growth at 10 µM [%]
O=C(NCCNc1nccc(-c2c(-c3cccc(O)c3)nc3sccn23)n1)Nc1ccccc1 | 100

The molecules below were run on A498 (assay: Anticancer activity against human A498 cells assessed as cell growth at 10^-5 M after 48 hrs by SRB assay). Conditions: A498, 48 h, read-out: Activity.
Type: functional
How it was run: as §1

SMILES | growth at 10 µM [%]
O=C(NCCNc1nccc(-c2c(-c3cccc(O)c3)nc3sccn23)n1)Nc1ccccc1 | 99.7

These molecules were tested on ACHN (assay: Anticancer activity against human ACHN cells assessed as cell growth at 10^-5 M after 48 hrs by SRB assay). Conditions: read-out: Activity.
Type: functional
How it was run: as §1

SMILES | growth at 10 µM [%]
O=C(NCCNc1nccc(-c2c(-c3cccc(O)c3)nc3sccn23)n1)Nc1ccccc1 | 85.3

These molecules were tested on UO-31 (assay: Anticancer activity against human UO31 cells assessed as cell growth at 10^-5 M after 48 hrs by SRB assay). Conditions: UO-31, 48 h, read-out: Activity.
Type: functional
How it was run: as §2

SMILES | growth at 10 µM [%]
O=C(NCCNc1nccc(-c2c(-c3cccc(O)c3)nc3sccn23)n1)Nc1ccccc1 | 86.6

What follows are molecules tested on DU-145 (assay: Anticancer activity against human DU145 cells assessed as cell growth at 10^-5 M after 48 hrs by SRB assay). Conditions: DU-145, 48 h, read-out: Activity.
Type: functional
How it was run: as §1

SMILES | growth at 10 µM [%]
O=C(NCCNc1nccc(-c2c(-c3cccc(O)c3)nc3sccn23)n1)Nc1ccccc1 | 110

What follows are molecules tested on MCF7 (assay: Anticancer activity against human MCF7 cells assessed as cell growth at 10^-5 M after 48 hrs by SRB assay). Conditions: MCF7, 48 h, read-out: Activity.
Type: functional
How it was run: as §1

SMILES | growth at 10 µM [%]
O=C(NCCNc1nccc(-c2c(-c3cccc(O)c3)nc3sccn23)n1)Nc1ccccc1 | 93.8

Each molecule was assayed on MDA-MB-231 (assay: Anticancer activity against human MDA-MB-231 cells assessed as cell growth at 10^-5 M after 48 hrs by SRB assay). Conditions: MDA-MB-231, 48 h, read-out: Activity.
Type: functional
How it was run: as §1

SMILES | growth at 10 µM [%]
O=C(NCCNc1nccc(-c2c(-c3cccc(O)c3)nc3sccn23)n1)Nc1ccccc1 | 85.9

The molecules below were run on BT-549 (assay: Anticancer activity against human BT549 cells assessed as cell growth at 10^-5 M after 48 hrs by SRB assay). Conditions: BT-549, 48 h, read-out: Activity.
Type: functional
How it was run: as §1

SMILES | growth at 10 µM [%]
O=C(NCCNc1nccc(-c2c(-c3cccc(O)c3)nc3sccn23)n1)Nc1ccccc1 | 96.2

What follows are molecules tested on T47D (assay: Anticancer activity against human T47D cells assessed as cell growth at 10^-5 M after 48 hrs by SRB assay). Conditions: read-out: Activity.
Type: functional
How it was run: as §2

SMILES | growth at 10 µM [%]
O=C(NCCNc1nccc(-c2c(-c3cccc(O)c3)nc3sccn23)n1)Nc1ccccc1 | 74.1
